# The source made the active and inactive calls. The calls are words filed in the database; no cut-off is given here.
# Key:
# [1] = molecular target: Tyrosine-protein kinase JAK1 (Homo sapiens, UniProt P23458); assay: Inhibition of JAK1 (unknown origin) in presence of [gamma-33P]ATP
# [2] = molecular target: Non-receptor tyrosine-protein kinase TYK2 (Homo sapiens, UniProt P29597); assay: Inhibition of TYK2 (unknown origin) in presence of [gamma-33P]ATP
# [3] = molecular target: Tyrosine-protein kinase ZAP-70 (Homo sapiens, UniProt P43403); assay: Inhibition of ZAP70 (unknown origin) in presence of [gamma-33P]ATP
# [4] = molecular target: Casein kinase I isoform gamma-3 (Homo sapiens) (UniProt Q9Y6M4); assay: Inhibition of N-terminal 6His-tagged recombinant human CK1gamma3 (1 to 330 residues) expressed in baculovirus infected Sf21 cells assessed as residual activity at 0.1 uM relative to control
# Casein kinase I isoform gamma-3 (Homo sapiens), sequence (Q9Y6M4 whole entry, looked up, the tested form may be a part, canonical isoform): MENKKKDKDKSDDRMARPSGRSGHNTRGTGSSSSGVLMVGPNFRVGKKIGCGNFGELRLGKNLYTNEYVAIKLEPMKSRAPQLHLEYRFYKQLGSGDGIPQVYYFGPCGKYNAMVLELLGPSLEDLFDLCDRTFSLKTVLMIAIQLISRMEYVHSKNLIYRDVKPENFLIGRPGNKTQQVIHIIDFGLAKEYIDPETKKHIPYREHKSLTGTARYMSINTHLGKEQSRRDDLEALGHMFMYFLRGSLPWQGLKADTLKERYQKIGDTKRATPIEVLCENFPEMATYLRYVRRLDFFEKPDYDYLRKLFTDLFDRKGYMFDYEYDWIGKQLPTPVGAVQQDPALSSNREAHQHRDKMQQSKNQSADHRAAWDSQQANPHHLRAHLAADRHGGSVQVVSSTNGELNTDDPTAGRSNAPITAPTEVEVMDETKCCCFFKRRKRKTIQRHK
# [5] = molecular target: Mitogen-activated protein kinase kinase kinase 9 (Homo sapiens) (UniProt P80192); assay: Inhibition of N-terminal 6His-tagged recombinant human MLK1 (134 to 414 residues) expressed in baculovirus infected Sf21 cells assessed as residual activity at 0.1 uM relative to control
# Mitogen-activated protein kinase kinase kinase 9 (Homo sapiens), sequence (P80192 whole entry, looked up, the tested form may be a part): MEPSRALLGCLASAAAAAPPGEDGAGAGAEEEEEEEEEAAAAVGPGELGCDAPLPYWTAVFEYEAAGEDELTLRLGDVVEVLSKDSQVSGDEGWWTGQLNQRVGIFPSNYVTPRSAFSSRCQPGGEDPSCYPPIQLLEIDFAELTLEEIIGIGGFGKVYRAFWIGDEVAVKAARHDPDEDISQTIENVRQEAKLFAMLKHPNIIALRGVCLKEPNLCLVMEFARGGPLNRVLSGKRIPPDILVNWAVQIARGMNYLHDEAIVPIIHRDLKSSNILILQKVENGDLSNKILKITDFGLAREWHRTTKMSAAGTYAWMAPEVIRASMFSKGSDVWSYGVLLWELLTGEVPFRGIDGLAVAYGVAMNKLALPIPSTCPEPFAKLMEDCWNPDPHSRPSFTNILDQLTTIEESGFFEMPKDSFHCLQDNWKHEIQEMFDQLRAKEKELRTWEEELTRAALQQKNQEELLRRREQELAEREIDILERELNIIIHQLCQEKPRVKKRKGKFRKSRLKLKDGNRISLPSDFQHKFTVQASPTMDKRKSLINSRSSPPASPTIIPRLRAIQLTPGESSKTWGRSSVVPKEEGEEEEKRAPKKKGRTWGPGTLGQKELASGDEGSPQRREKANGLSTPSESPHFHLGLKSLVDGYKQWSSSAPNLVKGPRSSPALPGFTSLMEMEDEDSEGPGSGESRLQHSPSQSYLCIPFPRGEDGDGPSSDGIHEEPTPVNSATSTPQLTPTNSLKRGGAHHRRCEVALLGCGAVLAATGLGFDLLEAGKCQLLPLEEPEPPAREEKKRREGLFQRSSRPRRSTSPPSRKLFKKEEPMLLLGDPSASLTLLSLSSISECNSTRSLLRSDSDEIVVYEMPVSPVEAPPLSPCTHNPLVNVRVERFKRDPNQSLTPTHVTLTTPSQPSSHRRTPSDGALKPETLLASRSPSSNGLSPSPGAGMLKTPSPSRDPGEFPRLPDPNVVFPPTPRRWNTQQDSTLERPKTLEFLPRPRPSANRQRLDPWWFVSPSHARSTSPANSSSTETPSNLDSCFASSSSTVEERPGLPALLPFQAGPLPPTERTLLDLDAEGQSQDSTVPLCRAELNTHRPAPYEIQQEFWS
# [6] = molecular target: Serine/threonine-protein kinase Nek11 (Homo sapiens) (UniProt Q8NG66); assay: Inhibition of 6His-tagged recombinant human full-length NEK11 expressed in baculovirus infected Sf21 cells assessed as residual activity at 0.1 uM relative to control
# Serine/threonine-protein kinase Nek11 (Homo sapiens), sequence (Q8NG66 whole entry, the tested form may be a part): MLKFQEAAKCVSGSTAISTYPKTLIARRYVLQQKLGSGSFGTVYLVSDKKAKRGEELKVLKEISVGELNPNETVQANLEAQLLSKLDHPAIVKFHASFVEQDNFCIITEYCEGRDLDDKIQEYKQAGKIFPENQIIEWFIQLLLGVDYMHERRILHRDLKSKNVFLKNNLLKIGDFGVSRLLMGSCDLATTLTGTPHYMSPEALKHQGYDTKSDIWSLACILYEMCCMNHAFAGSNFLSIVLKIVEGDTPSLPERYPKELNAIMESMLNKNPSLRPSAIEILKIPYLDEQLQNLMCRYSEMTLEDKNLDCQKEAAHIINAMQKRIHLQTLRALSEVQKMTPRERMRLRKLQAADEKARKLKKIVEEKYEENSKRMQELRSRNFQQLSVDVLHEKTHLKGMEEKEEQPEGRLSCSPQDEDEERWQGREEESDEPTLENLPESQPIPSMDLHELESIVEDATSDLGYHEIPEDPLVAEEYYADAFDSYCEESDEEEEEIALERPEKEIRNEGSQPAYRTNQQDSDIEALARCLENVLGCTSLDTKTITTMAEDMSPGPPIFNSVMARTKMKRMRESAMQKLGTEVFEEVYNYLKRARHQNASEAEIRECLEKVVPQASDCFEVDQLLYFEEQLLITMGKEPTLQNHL
# [7] = molecular target: Ephrin type-B receptor 3 (Homo sapiens) (UniProt P54753); assay: Inhibition of N-terminal His6-tagged recombinant human EphB3 (599 to 920 residues) expressed in baculovirus infected Sf21 cells assessed as residual activity at 1 uM relative to control
# [8] = molecular target: Maternal embryonic leucine zipper kinase (Homo sapiens) (UniProt Q14680); assay: Inhibition of N-terminal GST-tagged recombinant human MELK (1 to 340 residues) expressed in baculovirus infected Sf21 cells assessed as residual activity at 1 uM relative to control
# Maternal embryonic leucine zipper kinase (Homo sapiens), sequence (Q14680 whole entry, looked up, the tested form may be a part): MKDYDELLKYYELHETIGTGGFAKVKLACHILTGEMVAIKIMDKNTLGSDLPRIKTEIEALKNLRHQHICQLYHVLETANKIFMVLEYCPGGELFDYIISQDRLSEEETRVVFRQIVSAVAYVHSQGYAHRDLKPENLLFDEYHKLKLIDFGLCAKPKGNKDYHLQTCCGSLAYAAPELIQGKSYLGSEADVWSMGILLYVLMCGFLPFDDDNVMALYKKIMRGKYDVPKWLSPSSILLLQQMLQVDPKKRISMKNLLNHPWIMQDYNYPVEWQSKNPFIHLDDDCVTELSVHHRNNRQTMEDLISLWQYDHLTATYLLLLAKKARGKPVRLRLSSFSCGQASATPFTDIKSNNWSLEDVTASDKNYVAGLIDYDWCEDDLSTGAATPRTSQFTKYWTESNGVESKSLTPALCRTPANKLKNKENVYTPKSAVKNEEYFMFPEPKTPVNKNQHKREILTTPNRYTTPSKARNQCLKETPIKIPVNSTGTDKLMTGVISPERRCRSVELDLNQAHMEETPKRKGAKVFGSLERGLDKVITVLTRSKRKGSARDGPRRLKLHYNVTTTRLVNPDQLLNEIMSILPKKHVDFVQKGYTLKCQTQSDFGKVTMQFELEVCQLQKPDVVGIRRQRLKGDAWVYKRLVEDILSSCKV
# [9] = molecular target: MAP kinase-activated protein kinase 5 (Homo sapiens) (UniProt Q8IW41); assay: Inhibition of N-terminal His6-tagged recombinant human full-length PRAK expressed in baculovirus infected Sf21 cells assessed as residual activity at 1 uM relative to control
# MAP kinase-activated protein kinase 5 (Homo sapiens), sequence (Q8IW41 whole entry): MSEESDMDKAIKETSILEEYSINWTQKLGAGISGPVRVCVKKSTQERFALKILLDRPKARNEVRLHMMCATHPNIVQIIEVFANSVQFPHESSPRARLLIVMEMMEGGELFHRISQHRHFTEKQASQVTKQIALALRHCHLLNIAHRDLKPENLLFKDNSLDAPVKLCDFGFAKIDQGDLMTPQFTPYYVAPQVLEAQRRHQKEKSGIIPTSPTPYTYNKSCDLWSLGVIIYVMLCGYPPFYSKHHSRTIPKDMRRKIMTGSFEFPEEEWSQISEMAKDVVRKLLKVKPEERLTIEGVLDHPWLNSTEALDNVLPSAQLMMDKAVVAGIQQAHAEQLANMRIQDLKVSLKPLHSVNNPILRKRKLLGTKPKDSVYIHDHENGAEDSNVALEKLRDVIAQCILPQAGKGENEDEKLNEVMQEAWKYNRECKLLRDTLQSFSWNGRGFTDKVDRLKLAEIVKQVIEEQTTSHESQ
# [10] = Antiproliferative activity against human GBM-0627-GFD cells assessed as inhibition of cell growth incubated for 72 hrs by cell-titer glo assay; format: functional, cell-based
# Summary of the method: (§1)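 Cells seeded 10,000–30,000/cm² (adherent) or 100,000/mL (suspension) in medium with 10% fetal calf serum; after 24 h treated in duplicate with serial dilutions for 72 h. Viable cells read by CellTiter-Glo luminescence; IC50 from sigmoidal fit; at least two independent experiments.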
# SNB-19 = assay: Antiproliferative activity against human SNB-19 cells assessed as inhibition of cell growth incubated for 72 hrs by cell-titer glo assay; format: functional, cell-based; conditions: SNB-19, 72 h
# EVSA-T = assay: Antiproliferative activity against human EVSA-T cells assessed as inhibition of cell growth incubated for 72 hrs by cell-titer glo assay; format: functional, cell-based; summary of the method: as §1
# MDA-MB-468 = assay: Antiproliferative activity against human MDA-MB-468 cells assessed as inhibition of cell growth incubated for 72 hrs by cell-titer glo assay; format: functional, cell-based; conditions: MDA-MB-468, 72 h
# Summary of the method: (§2)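 Cells seeded at 10,000–30,000/cm² (adherent) or 100,000/mL (nonadherent) in medium with 10% fetal calf serum; after 24 h, treated in duplicate with serial dilutions for 72 h. Viable cell number read by CellTiter-Glo luminescence; IC50 from sigmoidal fit; at least two independent experiments.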
# HCC1419 = assay: Antiproliferative activity against human HCC1419 cells assessed as inhibition of cell growth incubated for 72 hrs by cell-titer glo assay; format: functional, cell-based; conditions: HCC1419, 72 h; summary of the method: as §2
# HT-29 = assay: Antiproliferative activity against human HT-29 cells assessed as inhibition of cell growth incubated for 72 hrs by cell-titer glo assay; format: functional, cell-based; conditions: HT-29, 72 h; summary of the method: as §2
# SW480 = assay: Antiproliferative activity against human SW480 cells assessed as inhibition of cell growth incubated for 72 hrs by cell-titer glo assay; format: functional, cell-based; conditions: SW480, 72 h
# TK-10 = assay: Antiproliferative activity against human TK-10 cells assessed as inhibition of cell growth incubated for 72 hrs by cell-titer glo assay; format: functional, cell-based; conditions: TK-10, 72 h
# [11] = Antiproliferative activity against human NCI-H2110 cells assessed as inhibition of cell growth incubated for 72 hrs by cell-titer glo assay; format: functional, cell-based; conditions: NCI-H2110, 72 h
# Summary of the method: (§3)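 Cells from ATCC or ECACC, kept in supplier-recommended medium with 1% penicillin-streptomycin at 37°C, 5% CO₂. Seeded at 10,000–30,000/cm² (adherent) or 100,000/mL (nonadherent) in medium with 10% fetal calf serum. Dosed after 24 h in duplicate with serial dilutions. Viable cells read by CellTiter-Glo 72 h later. IC50 from sigmoidal fit. At least two independent experiments.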
# EKVX = assay: Antiproliferative activity against human EKVX cells assessed as inhibition of cell growth incubated for 72 hrs by cell-titer glo assay; format: functional, cell-based; summary of the method: as §1
# HCC78 = assay: Antiproliferative activity against human HCC78 cells assessed as inhibition of cell growth incubated for 72 hrs by cell-titer glo assay; format: functional, cell-based; conditions: HCC78, 72 h; summary of the method: as §2
# MIA PaCa-2 = assay: Antiproliferative activity against human MIA PaCa-2 cells assessed as inhibition of cell growth incubated for 72 hrs by cell-titer glo assay; format: functional, cell-based; conditions: MIA PaCa-2, 72 h; summary of the method: as §3
# CAPAN-1 = assay: Antiproliferative activity against human CAPAN-1 cells assessed as inhibition of cell growth incubated for 72 hrs by cell-titer glo assay; format: functional, cell-based; conditions: CAPAN-1, 72 h; summary of the method: as §1
# KARPAS-299 = assay: Antiproliferative activity against human KARPAS-299 cells assessed as inhibition of cell growth incubated for 72 hrs by cell-titer glo assay; format: functional, cell-based; conditions: KARPAS-299, 72 h; summary of the method: as §2
# NCI-H929 = assay: Antiproliferative activity against human NCI-H929 cells assessed as inhibition of cell growth incubated for 72 hrs by cell-titer glo assay; format: functional, cell-based; conditions: NCI-H929, 72 h; summary of the method: as §3
# [12] = Clearance in Sprague-Dawley rat at 10 mg/kg, iv by LC-MS analysis; format: ADME, organism-based; conditions: in vivo
# [13] = Volume of distribution at steady state in Sprague-Dawley rat at 10 mg/kg, iv by LC-MS analysis; format: ADME, organism-based; conditions: in vivo, read-out: Vdss
# [14] = AUC in Beagle dog at 5 mg/kg, po by LC-MS analysis; format: ADME, organism-based, Canis lupus familiaris; conditions: in vivo
# [15] = Tmax in nu/nu mouse at 10 mg/kg, po by LC-MS analysis; format: ADME, organism-based; conditions: in vivo
# U2OS = assay: Effect on cell morphology in human U2OS cells assessed as increased number of rounded cells at 1 uM by time lapse microscopy analysis; format: functional, cell-based; conditions: time lower […], time upper 48.0 hrs, TDE = time-dependent effect
# COLO 205 = assay: Antitumor activity against human COLO 205 cells xenografted in nu/nu mouse assessed as tumor growth inhibition at 60 mg/kg, po administered for 10 days; format: functional, organism-based; conditions: time 10.0 day
# HL-60 = assay: Antitumor activity against human HL-60 cells xenografted in nu/nu mouse assessed as efficacy parameter L0 at 60 mg/kg, po administered for 10 days relative to control; format: functional; conditions: time 10 day
# Tyrosine-protein kinase JAK1, sequence (P23458 whole entry): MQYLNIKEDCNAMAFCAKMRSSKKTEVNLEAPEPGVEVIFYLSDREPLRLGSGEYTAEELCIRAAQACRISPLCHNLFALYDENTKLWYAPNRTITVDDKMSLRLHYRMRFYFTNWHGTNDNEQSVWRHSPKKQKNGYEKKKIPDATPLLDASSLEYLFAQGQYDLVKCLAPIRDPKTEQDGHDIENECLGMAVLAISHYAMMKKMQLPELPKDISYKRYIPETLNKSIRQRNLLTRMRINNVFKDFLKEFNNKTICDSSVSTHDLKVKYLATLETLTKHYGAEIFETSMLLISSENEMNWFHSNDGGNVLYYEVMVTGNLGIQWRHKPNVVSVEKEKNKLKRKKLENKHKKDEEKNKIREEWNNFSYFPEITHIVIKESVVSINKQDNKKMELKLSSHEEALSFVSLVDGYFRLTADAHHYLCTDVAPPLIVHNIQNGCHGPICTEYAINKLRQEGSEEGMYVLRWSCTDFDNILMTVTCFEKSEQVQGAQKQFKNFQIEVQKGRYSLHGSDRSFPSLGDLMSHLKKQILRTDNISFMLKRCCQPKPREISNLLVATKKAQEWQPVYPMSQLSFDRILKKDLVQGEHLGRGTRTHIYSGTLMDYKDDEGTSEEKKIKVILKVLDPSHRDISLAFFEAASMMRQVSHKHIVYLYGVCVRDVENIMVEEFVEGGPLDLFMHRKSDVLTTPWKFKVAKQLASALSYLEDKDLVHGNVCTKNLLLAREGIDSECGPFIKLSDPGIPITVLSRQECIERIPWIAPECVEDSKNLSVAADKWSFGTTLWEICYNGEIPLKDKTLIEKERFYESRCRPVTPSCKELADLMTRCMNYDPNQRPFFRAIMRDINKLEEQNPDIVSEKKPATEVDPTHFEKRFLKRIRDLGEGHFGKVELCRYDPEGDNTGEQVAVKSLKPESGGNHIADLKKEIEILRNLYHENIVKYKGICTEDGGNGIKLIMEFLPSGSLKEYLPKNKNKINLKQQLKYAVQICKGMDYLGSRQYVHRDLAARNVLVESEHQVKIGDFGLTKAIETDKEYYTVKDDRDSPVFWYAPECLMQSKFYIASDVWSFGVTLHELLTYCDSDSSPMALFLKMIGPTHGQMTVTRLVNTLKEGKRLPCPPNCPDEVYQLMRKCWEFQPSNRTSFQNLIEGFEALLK
smiles,measurement,setting,value
CN1CCN(c2ccc(OC(F)(F)F)c(Nc3ncc4c(n3)-c3c(c(C(N)=O)nn3CCO)CC4)c2)CC1 [ONVANSERTIB],IC50,[1],> 10000 nM
same,IC50,[2],> 10000 nM
same,IC50,[3],> 10000 nM
same,Activity,[4],96%
same,Activity,[5],93%
same,Activity,[6],114%
same,Activity,[7],87%
same,Activity,[8],71%
same,Activity,[9],77%
same,IC50,[10],56 nM
same,IC50,SNB-19,224 nM
same,IC50,EVSA-T,41 nM
same,IC50,MDA-MB-468,83 nM
same,IC50,HCC1419,42 nM
same,IC50,HT-29,39 nM
same,IC50,SW480,618 nM
same,IC50,TK-10,1210 nM
same,IC50,[11],68 nM
same,IC50,EKVX,196 nM
same,IC50,HCC78,340 nM
same,IC50,MIA PaCa-2,112 nM
same,IC50,CAPAN-1,237 nM
same,IC50,KARPAS-299,53 nM
same,IC50,NCI-H929,63 nM
same,clearance,[12],20.6 mL/min/kg
same,Vd,[13],2.8 L/kg
same,AUC,[14],8.1 µM·h
same,Tmax,[15],24 min
same,Activity,U2OS,Tde
same,TGI,COLO 205,Active
same,Activity,HL-60,0.06 g

# Reference: ChEMBL document CHEMBL5678806, “NMS-P937, an orally available, specific small-molecule polo-like kinase 1 inhibitor with antitumor activity in solid and hematologic malignancies” (Mol Cancer Ther, 2012)
